The results in this text go back to ChEMBL document CHEMBL4513216, “Probing the Open Global Health Chemical Diversity Library for Multistage-Active Starting Points for Next-Generation Antimalarials” (ACS Infect Dis, 2020).

Molecules are shown by their SMILES.

The series in a line: Toxicity liver stage against HepG2, at 10uM. The class given is cell-based. Also on record: test concentration 10 uM, cell line HepG2-A16-CD81EGFP. The settings on record: human, HepG2-A16-CD81EGFP cells; read-out: INHIBITION
Summed up:
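Uninfected HepG2-A16-CD81EGFP cells, 3 × 10^3 per well, 1536-well, plated on prespotted compound at 10 μM final, parasite-free screening media added to match infected plates; puromycin 10 μM positive, DMSO 0.5% negative; run in parallel with 48 h PbLuc assay at 37 °C, 5% CO2; viability by CellTiter-Glo luminescence, normalized to controls.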

On to `O=C(Nc1nncs1)N(Cc1cccc(O)c1)C1CC1`, for which the cytotoxicity at 10 µM was determined as 4.14%.

On to `CCC(=O)NCC(=O)NC(C)c1sc(-c2ccccc2F)nc1C` (stereo unspecified), for which the cytotoxicity at 10 µM turned out to be 9.65%. In the case of `COCC1c2nnn(CC3CC3)c2CCN1Cc1ccncc1` (stereo unspecified) it was 3.37%; in that of `c1ccc(OCc2nnn3c2CN(c2ncccn2)CCC3)nc1`, 1.89%. With `Cn1cc(C(=O)N2CCN(Cc3ccsc3)CC2)cn1`, the cytotoxicity at 10 µM was -10%.

With `CC[C@@]1(O)CCN(C(=O)CCc2cnn(C)c2)C[C@H]1O`, the cytotoxicity at 10 µM was -0.634%. In the case of `O=C(C1=NN(Cc2ccccc2)c2ccccc2S1(=O)=O)N1CCCC1` it was -4.65%; in that of `CN(C)Cc1cnc2n1CCN(C(=O)Cc1cccc(F)c1)CC2`, -11.7%; in that of `CCCc1cc(CN(C)C2CC(C)(C)NC(C)(C)C2)n[nH]1`, -16.7%. Then `CN(CCO)Cc1nnc(C2CCN(C(=O)CN3CCCC3)CC2)n1C`, with 2.1%; and `COc1ccc(-n2ncc3c2NC(=O)CSC3C(C)C)cc1` (stereo unspecified), with 17.4%; and `NC(=O)C1CCN(C(=O)NC2CCc3cc(F)ccc32)CC1` (stereo unspecified), with 2.52%. In the case of `COCCN1CCN(Cc2cnc(C(C)C)nc2)CC1` it was 10.6%; in that of `O[C@@H]1C[C@@H](c2nc(Cc3ccccc3)no2)N(Cc2ncc[nH]2)C1`, 2.63%. As to `Cc1cccc(C)c1Nc1noc2c1CN(C(=O)c1ccn(C)n1)CC2`, the cytotoxicity at 10 µM is 5.69%.

As to `CC(C)c1nc(C2CCCN2C(=O)c2cnns2)no1` (stereo unspecified), the cytotoxicity at 10 µM was -6.8%.

With `COc1ccc(CN(C(=O)C2CCCO2)c2ccncc2)cc1` (stereo unspecified), the cytotoxicity at 10 µM was 1.86%. In the case of `Cc1cc(C(=O)N2C[C@@H](CN(C)CCN(C)C)[C@@H](CO)C2)nc(C)n1` it was 7.01%; in that of `COC(=O)c1ccc(CN2CCC(c3noc(C)n3)CC2)s1`, -1.51%.

Take `Fc1cccnc1CN1CCCCC1c1ccn2ccnc2n1` (stereo unspecified): the cytotoxicity at 10 µM amounted to 0.505%. As for `CCc1nc(C(=O)N2CC(C(C)C)Nc3ccccc32)c[nH]1` (stereo unspecified), the cytotoxicity at 10 µM is -0.0979%. Then `Cc1c(Cl)c(CN2CCCC2Cn2cncn2)nc2ccccc12` (stereo unspecified), with -13.3%; and `Cc1cc(CNC(=O)C2CCN(CC(N)=O)CC2)cc(C)n1`, with -3.06%; and `CN(C)C(=O)N1CC2(CCOCC2)c2cc(NC(=O)CCO)ccc21`, with -6.13%. Consider `CCNS(=O)(=O)c1ccc(C)c(C(=O)N(CCC#N)Cc2ccco2)c1`, for which the cytotoxicity at 10 µM turned out to be 5.44%. Then `Cc1cc(CNC(=O)NCCOc2ccc(F)c(F)c2)on1`, with 16.3%; and `Fc1cccc(C2(CNC3CCCNC3)CCOCC2)c1` (stereo unspecified), with 0.979%. In the case of `O=C(C1CC1)N(Cc1ccc2cc[nH]c2c1)C1CC1` it was -2.98%.

With `O=C1CSC(c2ccc(Cl)cc2Cl)c2c(n(C3CCOCC3)[nH]c2=O)N1` (stereo unspecified), the cytotoxicity at 10 µM was -7.92%.

With `Cc1cccc(SC2CCN(C(=O)CCCn3cnnn3)CC2)c1`, the cytotoxicity at 10 µM is 0.647%. Then `CC(=O)N1CCC2(CCN(C(=O)c3cccc(C(F)(F)F)c3)CC2)C1`, with -71.5%; and `CN(Cc1ccc(C2CC(=O)Nc3n[nH]cc32)o1)S(C)(=O)=O` (stereo unspecified), with -13.8%.

In the case of `CC(=O)N1CCC2(CC1)[C@@H]1CN(C(=O)N(C)C)C[C@@H]1C(=O)N2C`, the cytotoxicity at 10 µM amounted to 2.38%.

Regarding `CN(C)[C@@H]1CO[C@H](CNC(=O)Nc2ccccc2)[C@H]1O`, the cytotoxicity at 10 µM was -0.713%. Then `Cc1cc(NC(=O)CN2CCCC2c2c(C)nn(C)c2C)on1` (stereo unspecified), with -2.9%; and `c1cnc(-c2nn3c(CN4CCCCCC4)nnc3s2)cn1`, with 10.8%; and `CC(C)CS(=O)(=O)CC(=O)NC1CCCCNC1=O` (stereo unspecified), with -3.03%. Then `Cc1noc(CCCC(=O)NC(C)c2nnc3n2CCCCC3)n1` (stereo unspecified), with 3.21%; and `COc1cc(C(=O)NCCS(=O)(=O)N(C)C)c2ccccc2n1`, with -0.0932%.

Turning to `CCc1ccc(C(C)NC(=O)c2ccc(CS(C)(=O)=O)o2)cc1` (stereo unspecified), the cytotoxicity at 10 µM is -3.07%. Then `CC(=O)N1C[C@H](NS(=O)(=O)N2CCCC2)[C@@H](c2ccc(C)o2)C1`, with -1.91%; and `c1c(-c2nc(CN3CCOCC3)no2)nnn1CC1CCCCC1`, with 3.15%; and `O=C(c1cnco1)N1CCC(Cc2cnc3ccccc3c2)CC1`, with 5.08%. As to `CC(C)(C)c1ccn(C2(C(=O)O)CCN(c3ncccc3C#N)CC2)n1`, the cytotoxicity at 10 µM was -7.6%.

`CC1CCN(c2cc(CCC3CCCN3)ncn2)CC1` (stereo unspecified): the cytotoxicity at 10 µM was -14.6%. On to `Cc1ccc(NC(=O)N2CCCC2)c(OCC2CCCO2)c1` (stereo unspecified), for which the cytotoxicity at 10 µM is 6.36%. In the case of `CCc1nc(CN2CCCC(NCc3nnc(C4CC4)o3)C2)no1` (stereo unspecified) it was -5.73%. For the compound `COc1cccc(NC(=O)NC(C)c2ccc3c(c2)CC(=O)N3)c1` (stereo unspecified), the cytotoxicity at 10 µM is -3.49%. Turning to `Cc1ccc(CNC(=O)C2=NOC3(CCCNC3)C2)cc1` (stereo unspecified), the cytotoxicity at 10 µM amounted to 1.33%.

Consider `CNC(=O)[C@H]1C[C@@H]2CN(C(=O)c3ccc(C)o3)C[C@@H]2N1S(C)(=O)=O`, for which the cytotoxicity at 10 µM was -2.33%. Take `CCNC(=O)Cc1ccc(NC(=O)NC(CC)CC)cc1`: the cytotoxicity at 10 µM is -6.93%. Then `O=C(NCc1cccc(F)c1)NCC(O)c1cccc(F)c1` (stereo unspecified), with -7.58%. As for `O=C(NCCn1ccnc1)c1cc(F)cc(Br)c1`, the cytotoxicity at 10 µM is -1.62%. As for `CNC(=O)N1CC[C@@H]2CN(Cc3ccccc3)S(=O)(=O)[C@@H]2CC1`, the cytotoxicity at 10 µM is -96.6%. `CC(C)CCN1CCC2(CNS(=O)(=O)c3cccnc3O2)C1` (stereo unspecified): the cytotoxicity at 10 µM turned out to be 4.1%. Consider `Cn1cnc(S(=O)(=O)NCC2(O)CCc3ccccc32)c1` (stereo unspecified), for which the cytotoxicity at 10 µM was found to be 11.6%.

For `Cc1cc(N2CCC(N(C)Cc3cc(=O)c(O)co3)CC2)nc(C)n1`, the cytotoxicity at 10 µM came to 2.34%. Then `CC(C)[C@@H]1CN(Cc2ccccc2C#N)C[C@H]1NC(=O)N(C)C`, with -12.3%. Then `CC(C)n1cc(-c2c(C#N)c(N)nc3c2COCC3)cn1`, with 17.2%; and `CCn1c(CN2CCN(C(=O)C3CCC3)CC2)nc2c(F)cccc21`, with -3.78%. Turning to `Cc1ccc(CNC(C)c2cc(F)ccc2N2CCN(C)CC2)o1` (stereo unspecified), the cytotoxicity at 10 µM worked out at 0.513%. As to `Cc1cnn(CC2CCCN2C(=O)c2n[nH]c(=O)c3ccccc23)c1` (stereo unspecified), the cytotoxicity at 10 µM is -21.9%.

Turning to `Cc1nccn1CCC(=O)N1CCCN(CCCc2ccccc2)CC1`, the cytotoxicity at 10 µM was -13.6%.

On to `Cc1ncc(CN2C[C@H]3CC(OCc4ccccc4)C[C@H]3C2)cn1` (stereo partly specified), for which the cytotoxicity at 10 µM is -24.3%.

Turning to `Cn1cc(NC(=O)Nc2ccccn2)cc(Cl)c1=O`, the cytotoxicity at 10 µM was -7.82%.

On to `OCCOc1ccc(NCc2cccnc2)cn1`, for which the cytotoxicity at 10 µM was determined as 1.04%.

In the case of `CC(C)C(=O)NC(Cc1cc(N(C)C)nc(C2CC2)n1)c1ccccc1` (stereo unspecified), the cytotoxicity at 10 µM was determined as 3.37%.

Take `Cn1ccc(C(=O)N(CC(F)(F)F)c2cccc(Cl)c2)cc1=O`: the cytotoxicity at 10 µM was -0.0519%. Then `Cc1cccc(N2CC3(CCN(c4nncs4)C3)CC2=O)c1` (stereo unspecified), with 0.179%; and `CCc1nc(C)c(C(=O)N2C[C@@H]3CC[C@H]2CN(S(=O)(=O)N(C)C)C3)s1`, with 25%. Then `CCS(=O)(=O)N1CCC(c2nccn2Cc2ccncc2)CC1`, with -4%; and `CCc1nnc(SCC(=O)N2CCc3[nH]nc(C4CCC4)c3C2)o1`, with -5.22%. In the case of `CC(C)CC(NS(C)(=O)=O)C(=O)N(C)Cc1nnc2n1CCC2` (stereo unspecified) it was -4.22%; in that of `CC(=O)NCC1CN(c2ccc3c(Cl)ccnc3c2F)CCO1` (stereo unspecified), 5.29%; in that of `O=C(NCC1CC1)c1cc(Br)cnc1N1CCCCC1`, 3.1%.

As for `N#Cc1cccc(CS(=O)(=O)NC(Cc2ccccc2)C(N)=O)c1` (stereo unspecified), the cytotoxicity at 10 µM amounted to 9.16%.

With `COc1ccnc(N2CCN(C(=O)c3cscn3)CC2)n1`, the cytotoxicity at 10 µM was 0.883%. Take `CCn1ccnc1CN(C)c1cc(OC)ncn1`: the cytotoxicity at 10 µM is -37.5%. For the compound `CCOCc1nc(-c2ccc(F)cc2Cl)n(C)n1`, the cytotoxicity at 10 µM was -10.2%. In the case of `CN1CSC[C@H]1C(=O)N1CCC(CCc2ccccc2)CC1` it was 3.23%; in that of `CCN(Cc1ccncc1)C(=O)c1cn(CC2CCCNC2)nn1` (stereo unspecified), 5.35%. Turning to `COc1ccc(C2CCCN2C(=O)c2cc(C(C)C)on2)cc1` (stereo unspecified), the cytotoxicity at 10 µM was found to be 0.462%. For `COc1ccc(OC)c(CNC(=O)N2CCC(n3cncn3)CC2)c1`, the cytotoxicity at 10 µM was determined as 2.46%.

For the compound `COc1ccc(CCN2CC(n3nc(C)cc3C)C2)cc1`, the cytotoxicity at 10 µM was -9.12%. For `NC(=O)c1c[nH]nc1NC(=O)c1ccc(Cl)cc1`, the cytotoxicity at 10 µM was 3.19%.

As for `CN(C)C(=O)COC1COC2(CCN(c3cccc(F)c3)CC2)C1` (stereo unspecified), the cytotoxicity at 10 µM was -66%. In the case of `CC(C)Cn1cc(NC(=O)N2CCCC2)cn1` it was -5.28%; in that of `Cc1ccc2c(n1)N(C)CCN(Cc1cnn(C)c1)C2`, 3.04%; in that of `O=S(=O)(c1ccccc1Cl)N1CCC2(CC1)OCCS2`, -4.84%. Then `CCC1COC2(CCN(C(=O)c3ccco3)CC2)C1` (stereo unspecified), with -65.4%.

As to `Cc1cnccc1-n1nc(C(C)C)nc1CS(C)(=O)=O`, the cytotoxicity at 10 µM turned out to be 0.999%.

On to `CC(c1nc(C2CC2)no1)N1CCN(CCS(C)(=O)=O)CC1` (stereo unspecified), for which the cytotoxicity at 10 µM was found to be 7.41%. For `COCCO[C@H]1CCN(C(=O)C2CCOCC2)[C@H]1Cc1ccncc1`, the cytotoxicity at 10 µM came out at 4.32%. Consider `Cc1nn(C)c2cnn(C(C)C(=O)NCc3cccnc3)c12` (stereo unspecified), for which the cytotoxicity at 10 µM is 9.77%. In the case of `CN(Cc1cnn(C)c1)C(=O)NC1CCN(Cc2ccccn2)CC1` it was -2.35%; in that of `NC(=O)C1CCN(C(=O)NCCOc2ccc3c(c2)CCC3)CC1`, -7.07%.
